According to ChEMBL document CHEMBL1255219, “Discovery of a β-d-2'-deoxy-2'-α-fluoro-2'-β-C-methyluridine nucleotide prodrug (PSI-7977) for the treatment of hepatitis C virus” (J Med Chem, 2010):
pIC50: −log10 of the molar value.

Key:
[1] = system: Rattus norvegicus; test: AUC (0 to infinity) in rat liver assessed as 2'-F-2'-C-Methyluridine-5''-TP level at 50 mg/kg, po; format: ADME, organism-based; set-up: time infinity, dose 50 mg/kg, route oral; settings: in vivo
Summary of the method: (§1)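 Rats given a single oral gavage dose of 50 mg/kg in 0.5% carboxymethylcellulose sodium, 5 mL/kg. Livers taken at 0.5, 1, 2, 4, 6 and 12 h after CO2 sacrifice and ice-cold saline perfusion, then snap-frozen. Homogenized in 3 volumes of cold 70% methanol with 20 mM EDTA/EGTA. Triphosphate measured by LC/MS/MS (ESI, MRM negative mode), noncompartmental analysis.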

[2] = Tmax in cynomolgus monkey plasma at 50 mg/kg, po qd for 4 days; format: ADME, organism-based, Macaca fascicularis; set-up: dose 50 mg/kg, route oral
Summary of the method: (§2)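 Oral gavage (dog gastric, monkey nasogastric), 50 mg/kg in 20% w/v hydroxypropyl-β-cyclodextrin in water, 2.5 mL/kg, once daily for 4 consecutive days. Blood sampled into K2EDTA at 1, 2, 4, 6, 12 and 24 h postdose on day 3. Prodrug in plasma quantified by LC/MS/MS, noncompartmental analysis.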

[3] = system: Canis familiaris; test: Metabolic stability in dog liver assessed as 2'-F-2'-C-Methyluridine-5''-triphosphate level at 50 mg/kg, po; format: ADME, organism-based, Canis lupus familiaris; set-up: dose 50 mg/kg, route oral; settings: in vivo
Summary of the method: (§3)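 Dogs and cynomolgus monkeys gavaged once daily with 50 mg/kg in 20% w/v hydroxypropyl-β-cyclodextrin for 4 days. At 4 h postdose on day 4, under pentobarbital, the liver was perfused with ice-cold saline via a portal cannula. Five lobe samples were snap-frozen and homogenized in 3 volumes of cold 70% methanol with 20 mM EDTA/EGTA. Prodrug and triphosphate measured by LC/MS/MS.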

[4] = Cytotoxicity against human BxPC3 cells at 100 uM; format: cell-based; settings: bxpc-3, 100 µM
Summary of the method: (§4)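 Huh7, HepG2 and BxPC3 cells at 2 × 10^3 per well, CEM at 5 × 10^3 per well. Compound serially diluted from 100 μM, 8 days at 37 °C. MTS added for 2 h, absorbance read at 490 nm with medium-only blanks. CC50 taken relative to untreated cells.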

[5] = Tmax in dog plasma at 50 mg/kg, po qd for 4 days; format: ADME, organism-based, Canis lupus familiaris; set-up: dose 50 mg/kg, route oral; summary of the method: as §2
[6] = AUC (0 to t) in cynomolgus monkey plasma at 50 mg/kg, po qd for 4 days; format: ADME, organism-based, Macaca fascicularis; set-up: dose 50 mg/kg, route oral; summary of the method: as §2
[7] = AUC (0 to infinity) in cynomolgus monkey plasma at 50 mg/kg, po qd for 4 days; format: ADME, organism-based, Macaca fascicularis; set-up: time infinity, dose 50 mg/kg, route oral; summary of the method: as §2
[8] = system: Rattus norvegicus; test: Toxicity in rat assessed as change in macroscopic pathology at 50 to 1800 mg/kg, po after 14 days; format: organism-based; set-up: dose 50-1800 mg/kg, route oral; settings: in vivo, 336 h
Summary of the method: (§5)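 Rats (CD SD, 4–5 weeks, 76–100 g) given a single oral dose of 50, 300 or 1800 mg/kg, or vehicle (30% PEG400/30% Tween 20/20% corn oil/20% water). Observed daily for 14 days with daily body weights. Necropsy on day 15 with macroscopic examination and liver and paired kidney weights.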

[9] = system: Rattus norvegicus; test: Toxicity in rat assessed as change in liver weight at 50 to 1800 mg/kg, po after 14 days; format: organism-based; set-up: dose 50-1800 mg/kg, route oral; settings: in vivo, 336 h; summary of the method: as §5
[10] = system: Hepatitis C virus; test: Antiviral activity against HCV infected in human clone A cells assessed as inhibition of cellular rRNA replication at 50 uM; format: functional, Hepacivirus hominis
[11] = system: CCRF-CEM; test: Cytotoxicity against human CEM cells at 100 uM; format: cell-based; summary of the method: as §4
[12] = Half life in simulated intestinal fluid of pH 7.5 at 50 ug/mL; format: physicochemical
Summary of the method: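 Compound at 50 μg/mL in simulated gastric fluid (pH 1.2) or simulated intestinal fluid (pH 7.5), 37 °C, 20 h. Injected by reverse-phase HPLC every 2 h, peak area at 260 nm.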

[13] = system: Rattus norvegicus; test: Cmax in rat liver assessed as 2'-F-2'-C-Methyluridine-5''-TP level at 50 mg/kg, po; format: ADME, organism-based; set-up: dose 50 mg/kg, route oral; settings: in vivo; summary of the method: as §1
[14] = AUC (0 to t) in dog plasma at 50 mg/kg, po qd for 4 days; format: ADME, organism-based, Canis lupus familiaris; set-up: dose 50 mg/kg, route oral; summary of the method: as §2
[15] = Half life in simulated gastric fluid at pH 1.2 at 50 ug/mL; format: physicochemical
Summary of the method: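 Compound at 50 μg/mL in simulated gastric fluid (pH 1.2) or simulated intestinal fluid (pH 7.5), 37 °C, 20 h. Injected by reverse-phase HPLC every 2 h, peak area at 260 nm. Percent parent remaining relative to 0 h, giving half-life.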

[16] = Permeability by PAMPA assay; format: ADME; settings: read-out: permeability
Summary of the method: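 PAMPA with a lecithin-in-dodecane (20 mg/mL) coated filter donor. Donor held 200 μg/mL compound in PBS pH 7.4 with 2% DMSO; acceptor held PBS with 2% DMSO. Left 24 h. Donor and acceptor concentrations measured by LC/MS/MS (MRM), and Pe calculated from concentrations, volumes, filter area and time.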

[17] = species on record: Homo sapiens; test: Half life in human plasma at 100 uM
[18] = system: Rattus norvegicus; test: Toxicity in rat assessed as mortality at 50 to 1800 mg/kg, po after 14 days; format: organism-based; set-up: dose 50-1800 mg/kg, route oral; settings: in vivo, 336 h; summary of the method: as §5
[19] = AUC (0 to infinity) in dog plasma at 50 mg/kg, po qd for 4 days; format: ADME, organism-based, Canis lupus familiaris; set-up: time infinity, dose 50 mg/kg, route oral; summary of the method: as §2
[20] = system: Rattus norvegicus; test: Tmax in rat liver assessed as 2'-F-2'-C-Methyluridine-5''-TP level at 50 mg/kg, po; format: ADME, organism-based; set-up: dose 50 mg/kg, route oral; settings: in vivo; summary of the method: as §1
[21] = system: HepG2; test: Cytotoxicity against human HepG2 cells at 100 uM; format: cell-based; settings: hepg2, 100 µM; summary of the method: as §4
[22] = system: Rattus norvegicus; test: Toxicity in rat assessed as change in body weight at 50 to 1800 mg/kg, po after 14 days; format: organism-based; set-up: dose 50-1800 mg/kg, route oral; settings: in vivo, 336 h; summary of the method: as §5
[23] = system: Canis familiaris; test: Metabolic stability in dog liver assessed as prodrug level at 50 mg/kg, po; format: ADME, organism-based, Canis lupus familiaris; set-up: dose 50 mg/kg, route oral; settings: in vivo; summary of the method: as §3
[24] = Cmax in cynomolgus monkey plasma at 50 mg/kg, po qd for 4 days; format: ADME, organism-based, Macaca fascicularis; set-up: dose 50 mg/kg, route oral; summary of the method: as §2
[25] = Cytotoxicity against HuH7 cells at 100 uM; format: cell-based; settings: human, huh-7, 100 µM; summary of the method: as §4
[26] = system: Hepatitis C virus; test: Antiviral activity against HCV infected in human clone A cells; format: functional, Hepacivirus hominis; settings: Hepatitis C virus
Summary of the method: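 Clone A replicon cells seeded at 1500 cells/well. Compounds serially diluted in G418-free culture medium and added, then incubated 4 days at 37 °C in 5% CO2. HCV RNA quantified by real-time RT-PCR as ΔCt relative to the mean no-drug control.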

[27] = system: Rattus norvegicus; test: Toxicity in rat assessed as change in kidney weight at 50 to 1800 mg/kg, po after 14 days; format: organism-based; set-up: dose 50-1800 mg/kg, route oral; settings: in vivo, 336 h; summary of the method: as §5
[28] = system: Cynomolgus monkey; test: Metabolic stability in cynomolgus monkey liver assessed as prodrug level at 50 mg/kg, po; format: ADME, organism-based, Macaca fascicularis; set-up: dose 50 mg/kg, route oral; settings: in vivo; summary of the method: as §3
[29] = Cmax in dog plasma at 50 mg/kg, po qd for 4 days; format: ADME, organism-based, Canis lupus familiaris; set-up: dose 50 mg/kg, route oral; summary of the method: as §2
[30] = Half life in human liver S9 fraction at 100 uM; format: ADME, subcellular
Summary of the method: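 Compound at 100 μM in 50 mM K2HPO4 pH 7.4 with 5 mM MgCl2. Started with 4 mg/mL human liver S9 at 37 °C. Samples at 0–24 h quenched with acetonitrile. Parent remaining measured by LC/MS/MS peak area relative to 0 h, and half-life calculated.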

[31] = system: Rattus norvegicus; test: AUC (0 to t) in rat liver assessed as 2'-F-2'-C-Methyluridine-5''-TP level at 50 mg/kg, po; format: ADME, organism-based; set-up: dose 50 mg/kg, route oral; settings: in vivo; summary of the method: as §1
[32] = Cytotoxicity against human myeloid progenitor cells after 14 to 16 days
[33] = Cytotoxicity against human erythroid progenitor cells after 14 to 16 days
[34] = system: Cynomolgus monkey; test: Metabolic stability in cynomolgus monkey liver assessed as 2'-F-2'-C-Methyluridine-5''-triphosphate level at 50 mg/kg, po; format: ADME, organism-based, Macaca fascicularis; set-up: dose 50 mg/kg, route oral; settings: in vivo; summary of the method: as §3

| Structure (SMILES) | AUC [1] | Tmax [2] | Drug uptake [3] | Activity [4] | Tmax [5] | Activity [8] | Activity [9] | inhibition at 50 µM [10] | Activity [11] | half-life at 50 ug/mL [12] | Cmax [13] | AUC(0-t) at 96 h [14] | half-life at 50 ug/mL [15] | Papp [16] | half-life at 100 µM [17] | Activity [18] | AUC(0-inf) [19] | Tmax [20] | Activity [21] | Activity [22] | further results |
| --- | --- | --- | --- | --- | --- | --- | --- | --- | --- | --- | --- | --- | --- | --- | --- | --- | --- | --- | --- | --- | --- |
| COC(=O)[C@H](C)NP(=O)(OC[C@H]1O[C@@H](n2ccc(=O)[nH]c2=O)[C@](C)(F)[C@@H]1O)Oc1ccccc1 (stereo not given in full) | 18968 ng·h/g | 0.25 h | 4960 ng/g | Non-toxic | 60 min | Non-toxic | Non-toxic | 0% | Non-toxic | > 1200 min | 1985 ng/g | 418 ng·h/mL | 930 min | 0.007 ×10⁻⁶ cm/s | 1000 min | Non-toxic | 420 ng·h/mL | 6 h | Non-toxic | Non-toxic | AUC(0-t) at 96 h [6]: 27 ng·h/mL; AUC(0-inf) [7]: 34 ng·h/mL; Drug uptake [23]: 5.24 ng/g; Cmax [24]: 19 ng/mL; Activity [25]: Non-toxic; EC90 [26]: 910 nM; Activity [27]: Non-toxic; Drug uptake [28]: 4.66 ng/g; Cmax [29]: 317 ng/mL; half-life at 100 µM [30]: 10.8 min; AUC [31]: 14206 ng·h/g; pIC50 [32]: < 4.30; pIC50 [33]: < 4.30; Drug uptake [34]: 26 ng/g |
| C[C@H](NP(=O)(OC[C@H]1O[C@@H](n2ccc(=O)[nH]c2=O)[C@](C)(F)[C@@H]1O)Oc1ccc(F)cc1)C(=O)OC1CCCCC1 (stereo not given in full) | 9888 ng·h/g | 6 h | 476 ng/g | Non-toxic | 15 min | Non-toxic | Non-toxic | 52.1% | Non-toxic | > 1200 min | 716 ng/g | 54 ng·h/mL | 1200 min | 0.488 ×10⁻⁶ cm/s | > 1440 min | Non-toxic | 62 ng·h/mL | 4 h | Non-toxic | Non-toxic | Drug uptake [23]: 8.72 ng/g; Cmax [24]: 1.8 ng/mL; Activity [25]: Non-toxic; EC90 [26]: 40 nM; Activity [27]: Non-toxic; Drug uptake [28]: 13 ng/g; Cmax [29]: 36 ng/mL; half-life at 100 µM [30]: 10.8 min; AUC [31]: 8937 ng·h/g; pIC50 [32]: 4.52; pIC50 [33]: 4.43 |
